In ChEMBL document CHEMBL1800059, “Spiroindane based amides as potent and selective MC4R agonists for the treatment of obesity” (Bioorg Med Chem Lett, 2010) one finds Activity, IC50 and EC50 data, which are given here for 28 molecules.

pEC50, pIC50: −log10 of the molar value.

Test [1] addresses T1, Melanocortin receptor 4 (Homo sapiens, UniProt P32245). Description: Agonist activity at human MC4R expressed in CHO cells assessed as increase of alpha-MSH-stimulated cAMP release pretreated for 10 mins before alpha-MSH challenge measured after 40 mins relative to alpha-MSH. The class given is functional, cell-based. Summed up: (§1)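 Each value is the mean of at least three repeat measurements. Functional read-outs give EC50 with % maximal activation.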

The nature of test [2]: Agonist activity at human MC1bR expressed in CHO cells assessed as increase of alpha-MSH-stimulated cAMP release pretreated for 10 mins before alpha-MSH challenge measured after 40 mins relative to alpha-MSH. Type of test: functional. Summed up: as §1
The target of test [3] is T1, Melanocortin receptor 4. Description: Displacement of [125I]-NDP-R-MSH from human MC4R expressed in CHO cells after 1.5 hrs by scintillation counting. The class given is cell-based. Summed up: as §1
Background: Displacement assays read how much labelled ligand stays bound in the presence of the test substance.

Test [4] can be described thus: Agonist activity at human MC1bR expressed in CHO cells assessed as increase of alpha-MSH-stimulated cAMP release pretreated for 10 mins before alpha-MSH challenge measured after 40 mins. Type of test: functional, cell-based. Summed up: as §1
Test [5] addresses T1, Melanocortin receptor 4. Description: Agonist activity at human MC4R expressed in CHO cells assessed as increase of alpha-MSH-stimulated cAMP release pretreated for 10 mins before alpha-MSH challenge measured after 40 mins. The class given is functional, cell-based. Summed up: as §1

As a reminder, the pIC50 is the IC50 on a negative log10 scale, so that one unit is a factor of ten. Usually pEC50 stands for −log10 of the EC50, conventionally taken in molar units.

T1 sequence (P32245 whole entry): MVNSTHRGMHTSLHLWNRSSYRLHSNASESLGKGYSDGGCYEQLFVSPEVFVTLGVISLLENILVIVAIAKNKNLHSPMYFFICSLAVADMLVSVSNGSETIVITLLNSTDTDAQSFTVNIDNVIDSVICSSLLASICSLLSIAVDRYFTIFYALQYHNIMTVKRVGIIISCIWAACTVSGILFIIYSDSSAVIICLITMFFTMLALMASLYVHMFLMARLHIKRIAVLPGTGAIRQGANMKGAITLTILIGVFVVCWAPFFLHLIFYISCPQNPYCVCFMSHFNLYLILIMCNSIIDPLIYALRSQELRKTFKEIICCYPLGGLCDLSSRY

In the case of `CNC(=O)C(C)(C)[C@@H]1CC2(CCN(C(=O)[C@@H]3CN(C(C)(C)C)C[C@H]3c3ccc(F)cc3F)CC2)c2cc(Cl)c(C)cc21`, the Activity at Melanocortin receptor 4 [1] was found to be 86%; in test [2], 38%. The negative logarithm of the IC50 (pIC50) at Melanocortin receptor 4 [3] is 7.33. The pEC50 is 5.86 in test [4] and 7.92 at Melanocortin receptor 4 [5].
The corresponding values for `Cc1cc2c(cc1Cl)C1(CCN(C(=O)[C@@H]3CN(C(C)(C)C)C[C@H]3c3ccc(F)cc3F)CC1)C[C@@H]2C(C)(C)C(=O)N1CC[C@@H](F)C1` are 87%, 69%, 8.80, 6.91 and 8.96.
Regarding `Cc1cc2c(cc1Cl)C1(CCN(C(=O)[C@@H]3CN(C(C)(C)C)C[C@H]3c3ccc(F)cc3F)CC1)C[C@@H]2C(C)(C)C(=O)NC(C)C`, the Activity at Melanocortin receptor 4 [1] was 92%; in test [2], 45%. On Melanocortin receptor 4 [3], this molecule had a pIC50 of 8.23. The figures for the pEC50 (in test [4]; at Melanocortin receptor 4 [5]) were 6.36 and 8.54, respectively.
Take `Cc1cc2c(cc1Cl)C1(CCN(C(=O)[C@@H]3CN(C(C)(C)C)C[C@H]3c3ccc(F)cc3F)CC1)C[C@@H]2C(C)(C)C(=O)N1CC[C@@H](O)C1`: the Activity at Melanocortin receptor 4 [1] stood at 98%; in test [2], 71%. Moreover, the pIC50 at Melanocortin receptor 4 [3] was 9.28. For the same molecule, the figures for the pEC50 (in test [4]; at Melanocortin receptor 4 [5]) were 7.48 and 9.60, respectively.
The matching figures for `CCN(CC)C(=O)C(C)(C)[C@H]1CC2(CCN(C(=O)[C@@H]3CN(C(C)(C)C)C[C@H]3c3ccc(F)cc3F)CC2)c2cc(Cl)c(C)cc21`: 81%, 67%, 8.59, 6.77 and 8.77.
The matching figures for `Cc1cc2c(cc1Cl)C1(CCN(C(=O)[C@@H]3CN(C(C)(C)C)C[C@H]3c3ccc(F)cc3F)CC1)C[C@H]2C(C)(C)C(=O)NC1CC1`: 95%, 20%, 7.26, 5.95 and 7.55.
The matching figures for `Cc1cc2c(cc1Cl)C1(CCN(C(=O)[C@@H]3CN(C(C)(C)C)C[C@H]3c3ccc(F)cc3F)CC1)C[C@@H]2C(C)(C)C(=O)NCC(C)C`: 92%, 45%, 8.18, 5.69 and 7.57.
Take `CO[C@H]1CCN(C(=O)C(C)(C)[C@H]2CC3(CCN(C(=O)[C@@H]4CN(C(C)(C)C)C[C@H]4c4ccc(F)cc4F)CC3)c3cc(Cl)c(C)cc32)C1`: the values for the Activity (on Melanocortin receptor 4 [1]; in test [2]) were 112% and 71%, respectively. On Melanocortin receptor 4 [3], this molecule had a pIC50 of 8.64. The negative logarithm of the EC50 (pEC50) was 6.99 in test [4] and 8.92 at Melanocortin receptor 4 [5].
The matching figures for `CC(=O)N(C)C(C)(C)[C@H]1CC2(CCN(C(=O)[C@@H]3CN(C(C)(C)C)C[C@H]3c3ccc(F)cc3F)CC2)c2cc(Cl)c(C)cc21`: 83%, 41%, 8.60, 6.57 and 8.37.
For the molecule `CCNC(=O)C(C)(C)[C@H]1CC2(CCN(C(=O)[C@@H]3CN(C(C)(C)C)C[C@H]3c3ccc(F)cc3F)CC2)c2cc(Cl)c(C)cc21`, the Activity at Melanocortin receptor 4 [1] was 100%; in test [2] it was 50%. At Melanocortin receptor 4 [3], the pIC50 was 8.51. Also, the pEC50 is 6.53 in test [4] and 8.85 on Melanocortin receptor 4 [5].
The corresponding values for `Cc1cc2c(cc1Cl)C1(CCN(C(=O)[C@@H]3CN(C(C)(C)C)C[C@H]3c3ccc(F)cc3F)CC1)C[C@@H]2C(C)(C)C(=O)NC1CC1` are 95%, 50%, 8.66, 6.61 and 9.10.
The matching figures for `CCN(C)C(=O)C(C)(C)[C@H]1CC2(CCN(C(=O)[C@@H]3CN(C(C)(C)C)C[C@H]3c3ccc(F)cc3F)CC2)c2cc(Cl)c(C)cc21`: 103%, 69%, 8.68, 6.45 and 8.80.
With `Cc1cc2c(cc1Cl)C1(CCN(C(=O)[C@@H]3CN(C(C)(C)C)C[C@H]3c3ccc(F)cc3F)CC1)C[C@@H]2C(C)(C)C(=O)NC(C)(C)CO`, the Activity on Melanocortin receptor 4 [1] is 89%; in test [2] it was 53%. This molecule also showed a pIC50 at Melanocortin receptor 4 [3] of 8.41. Besides, the pEC50 in test [4] is 6.66; on Melanocortin receptor 4 [5], 8.72.
The corresponding values for `CNC(=O)C(C)(C)[C@H]1CC2(CCN(C(=O)[C@@H]3CN(C(C)(C)C)C[C@H]3c3ccc(F)cc3F)CC2)c2cc(Cl)c(C)cc21` are 94%, 60%, 8.59, 6.49 and 9.04.
Regarding `Cc1cc2c(cc1Cl)C1(CCN(C(=O)[C@@H]3CN(C(C)(C)C)C[C@H]3c3ccc(F)cc3F)CC1)C[C@@H]2C(C)(C)C(=O)NCC(F)(F)F`, the values for the Activity (at Melanocortin receptor 4 [1]; in test [2]) were 89% and 30%, respectively. In addition, the pIC50 on Melanocortin receptor 4 [3] was 8.27. Besides, the pEC50 in test [4] was 6.08; at Melanocortin receptor 4 [5], 8.38.
Take `Cc1cc2c(cc1Cl)C1(CCN(C(=O)[C@@H]3CN(C(C)(C)C)C[C@H]3c3ccc(F)cc3F)CC1)C[C@@H]2C(C)(C)C(=O)N1CC[C@H](F)C1`: the Activity at Melanocortin receptor 4 [1] was 106%; in test [2], 68%. Also, at Melanocortin receptor 4 [3], the pIC50 is 8.85. The negative-log EC50 (pEC50) in test [4] is 6.69; at Melanocortin receptor 4 [5] it was 9.01.
The matching figures for `Cc1cc2c(cc1Cl)C1(CCN(C(=O)[C@@H]3CN(C(C)(C)C)C[C@H]3c3ccc(F)cc3F)CC1)C[C@@H]2C(C)(C)C(=O)N1CCOCC1`: 94%, 66%, 9.07, 7.08 and 9.42.
On to `Cc1cc2c(cc1Cl)C1(CCN(C(=O)[C@@H]3CN(C(C)(C)C)C[C@H]3c3ccc(F)cc3F)CC1)C[C@@H]2C(C)(C)C(=O)N1C[C@@H]2C[C@H]1CO2`, for which the values for the Activity (at Melanocortin receptor 4 [1]; in test [2]) were 96% and 72%, respectively. Besides, the pIC50 on Melanocortin receptor 4 [3] was 8.80. The pEC50 was 7.16 in test [4] and 9.12 on Melanocortin receptor 4 [5].
`Cc1cc2c(cc1Cl)C1(CCN(C(=O)[C@@H]3CN(C(C)(C)C)C[C@H]3c3ccc(F)cc3F)CC1)C[C@@H]2C(C)(C)C(=O)N1CCCC1`: the Activity on Melanocortin receptor 4 [1] amounted to 73%; in test [2], 60%. At Melanocortin receptor 4 [3], the pIC50 was 8.74. Also, the pEC50 in test [4] was 6.65; on Melanocortin receptor 4 [5] it was 9.00.
For the molecule `CO[C@@H]1CCN(C(=O)C(C)(C)[C@H]2CC3(CCN(C(=O)[C@@H]4CN(C(C)(C)C)C[C@H]4c4ccc(F)cc4F)CC3)c3cc(Cl)c(C)cc32)C1`, the Activity at Melanocortin receptor 4 [1] worked out at 111%; in test [2], 67%. The pIC50 on Melanocortin receptor 4 [3] is 8.85. In addition, the pEC50 in test [4] was 6.99; on Melanocortin receptor 4 [5] it was 9.16.
The corresponding values for `Cc1cc2c(cc1Cl)C1(CCN(C(=O)[C@@H]3CN(C(C)(C)C)C[C@H]3c3ccc(F)cc3F)CC1)C[C@@H]2C(C)(C)C(=O)NC(C)(C)C` are 76%, 47%, 7.92, 5.99 and 8.00.
Take `Cc1cc2c(cc1Cl)C1(CCN(C(=O)[C@@H]3CN(C(C)(C)C)C[C@H]3c3ccc(F)cc3F)CC1)C[C@H]2C(C)(C)C(=O)NCC(F)(F)F`: the results for the Activity (at Melanocortin receptor 4 [1]; in test [2]) were 78% and 5%, respectively. Besides, at Melanocortin receptor 4 [3], the pIC50 is 7.03. Also, on Melanocortin receptor 4 [5], the pEC50 is 6.51.
For the molecule `Cc1cc2c(cc1Cl)C1(CCN(C(=O)[C@@H]3CN(C(C)(C)C)C[C@H]3c3ccc(F)cc3F)CC1)C[C@@H]2C(C)(C)C(=O)N1CCC1`, the Activity worked out at 88% on Melanocortin receptor 4 [1] and 72% in test [2]. The pIC50 at Melanocortin receptor 4 [3] was 8.96. Also, the pEC50 is 6.62 in test [4] and 9.23 on Melanocortin receptor 4 [5].
On to `Cc1cc2c(cc1Cl)C1(CCN(C(=O)[C@@H]3CN(C(C)(C)C)C[C@H]3c3ccc(F)cc3F)CC1)C[C@@H]2C(C)(C)C(=O)N1CC[C@H](O)C1`, for which the Activity turned out to be 88% on Melanocortin receptor 4 [1] and 93% in test [2]. The molecule further had a pIC50 on Melanocortin receptor 4 [3] of 9.05. The pEC50 was 7.54 in test [4] and 9.43 on Melanocortin receptor 4 [5].
The matching figures for `CCNC(=O)C(C)(C)[C@@H]1CC2(CCN(C(=O)[C@@H]3CN(C(C)(C)C)C[C@H]3c3ccc(F)cc3F)CC2)c2cc(Cl)c(C)cc21`: 96%, 26%, 7.28, 5.85 and 7.49.
Turning to `Cc1cc2c(cc1Cl)C1(CCN(C(=O)[C@@H]3CN(C(C)(C)C)C[C@H]3c3ccc(F)cc3F)CC1)C[C@H]2C(C)(C)C(=O)N(C)C`, the Activity at Melanocortin receptor 4 [1] came out at 80%; in test [2], 17%. Also, the pIC50 at Melanocortin receptor 4 [3] was 7.23. In addition, the pEC50 in test [4] is 5.30; at Melanocortin receptor 4 [5], 7.28.
The matching figures for `Cc1cc2c(cc1Cl)C1(CCN(C(=O)[C@@H]3CN(C(C)(C)C)C[C@H]3c3ccc(F)cc3F)CC1)C[C@@H]2C(C)(C)C(=O)NCc1ccccc1`: 79%, 29%, 7.92, 6.03 and 7.38.
The corresponding values for `Cc1cc2c(cc1Cl)C1(CCN(C(=O)[C@@H]3CN(C(C)(C)C)C[C@H]3c3ccc(F)cc3F)CC1)C[C@@H]2C(C)(C)C(=O)N1CCC(F)(F)C1` are 96%, 54%, 8.70, 6.55 and 8.42.
